Assay outcomes deposited in PubChem BioAssay by Sanford-Burnham Center for Chemical Genomics.
MPTP inh: permeability transition pore inhibition. isolated mouse mitochondria, Ca2+ swelling absorbance, 30 min. inhibition, % at 10 µM. 1.4% of 360,000 active. AID 602449;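 active = inhibition of 50% or more, scaled per plate between neutral and stimulator controls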;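 also: 0% = DMSO wells given calcium and 100% = 1 mM EGTA wells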
SKN-1 inh: C. elegans SKN-1 inhibition; C. elegans VP596 Pgst-4::GFP/RFP ratio, acrylamide-induced, 24 h; inhibition, % at 21.8 µM; 0.49% of 360,000 active; AID 624304;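 active = interference check ratio from 0.5 to 1.5 plus GFP to RFP signal ratio inhibition reaching or exceeding a fixed threshold, cut at about 30% in these data, passing the limit was not always enough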
ATG4B inhibitor: ATG4B (human) cysteine protease inhibition; inhibition, % at 8.33 µM; Q9Y4P1; 0.51% of 340,000 active; ATG4B cleavage of LC3-PLA2, NBD-HPC fluorescence, 1 h; in the data active = inhibition above about 40%
Target sequence (Q9Y4P1 whole entry, looked up): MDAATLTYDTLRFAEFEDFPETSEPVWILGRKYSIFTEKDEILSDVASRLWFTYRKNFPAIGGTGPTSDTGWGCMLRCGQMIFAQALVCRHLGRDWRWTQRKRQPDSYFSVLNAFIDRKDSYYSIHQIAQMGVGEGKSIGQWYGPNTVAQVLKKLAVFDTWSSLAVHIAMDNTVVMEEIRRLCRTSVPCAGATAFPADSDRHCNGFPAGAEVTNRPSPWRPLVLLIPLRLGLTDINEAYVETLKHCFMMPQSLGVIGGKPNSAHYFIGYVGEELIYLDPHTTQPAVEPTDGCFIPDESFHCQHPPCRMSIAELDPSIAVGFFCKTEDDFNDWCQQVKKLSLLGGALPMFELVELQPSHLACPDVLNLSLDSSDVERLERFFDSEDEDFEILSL
MT1-MMP act inh: inhibitors of human MT1-MMP activation | P50281 | HT1080 RFP-PRO-GFP cells, GFP/RFP ratio fluorescence, overnight; percent of plate control window, DMSO zero | GFP/RFP ratio change, % at 20 µM | 0.061% of 360,000 active;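 active = GFP/RFP ratio change of at least 30% with cell ATP level not reduced by more than half and red fluorescence within 50% of control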
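system = RFP-PRO-GFP reporter HT1080 cells | dosing = 20 µM single dose, 1% DMSO | timing = overnight cell settling, then overnight compound exposure, 37 °C, 5% CO2 | read-out basis = GFP/RFP fluorescence ratio | controls = DMSO and RFP-L50D-GFP cell wells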
ATG4B confirm: confirmation of human ATG4B inhibitors. shares compounds with ATG4B inhibitor. ATG4B protease fluorescent substrate cleavage assay. inhibition, % at 8.33 µM. 92% of 320 active. AID 504757; in the data active = inhibition above about 39%
PLA2 counter: PLA2 (human) inhibition in ATG4B counter-screen | inhibition, % at 8.33 µM | 66% of 1,600 active | AID 588402 | purified PLA2, NBD-C6-HPC fluorescence, 45 min | shares compounds with ATG4B inhibitor; in the data active = inhibition above about 50%
Target sequence (P04054 whole entry, looked up): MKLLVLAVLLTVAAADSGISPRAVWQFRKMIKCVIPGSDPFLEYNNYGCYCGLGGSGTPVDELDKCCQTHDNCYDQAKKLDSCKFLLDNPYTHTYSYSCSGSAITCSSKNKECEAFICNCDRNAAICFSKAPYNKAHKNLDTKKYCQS
Active calls of the source: *; / = not tested or not shown. This is a sample that favours compounds with a hit; in the whole collection about 2.3% have one here.

SMILES	MPTP inh	SKN-1 inh	ATG4B inhibitor	MT1-MMP act inh	PLA2 counter	others
CCOc1cc(/C=C2\CN(C)C/C(=C\c3ccc(O)c(OCC)c3)C2=O)ccc1O	6.8	-4.1	-9.6	-10.0	/
O=c1n(Cc2ccccc2Cl)nc2n1-c1ccccc1SC2	1.7	1.1	52.4*	6.9	54.3*
Cc1c(Cl)cccc1Nc1ccccc1C(=O)O	0.3	7.0	43.7*	1.9	43.8	ATG4B confirm=56.7*
Cc1c(Cl)cccc1Nc1ncccc1C(=O)O	-0.5	1.9	8.3	-1.0	/
CCc1ccccc1NC(=O)c1ccc(NCCc2ccccc2)c([N+](=O)[O-])c1	2.0	5.5	42.5*	2.9	34.9
CCCCCCCCCCCCCCCC(O)C[N+](C)(C)CCO (stereo not drawn)	2.0	21.7	54.6*	-14.1	47.4	ATG4B confirm=56.3*
CCc1nc(N2CCCCC2)c2oc3ccccc3c2n1	5.1	23.0	53.0*	-3.4	60.7*
Cc1cccc(OCC(=O)O/N=C(\N)c2ccncc2)c1	0.0	10.8	0.9	2.2	/
Cc1cccc(C(=O)Nc2scc(CC(C)C)c2C(=O)O)c1	5.6	5.9	73.2*	0.2	68.1*
Cc1ccc(NC(=O)CN(C)C(=O)c2n[nH]c(=O)c3ccccc23)cc1	-0.5	-4.2	9.1	5.9	/
CCN1CCN(c2nc3c(C)cccn3c(=O)c2/C=C(\C#N)S(=O)(=O)c2ccc(C)cc2)CC1	0.0	3.7	66.7*	-1.7	68.2*
COc1ccc(-c2nnc(SCc3ccccc3F)o2)cc1	-0.7	-16.4	24.5	1.9	/
Cc1ccc2nc(N/N=C/c3ccccc3F)nc(-c3ccccc3)c2c1	18.4	2.0	46.2*	-9.5	39.6	ATG4B confirm=75.0*
COC(=O)C(C)N(C(=O)c1ccc(Cl)cc1)c1c(C)cccc1C (stereo not drawn)	-0.2	19.6	1.4	0.8	/
Cc1oncc1-c1csc(-c2ccccc2)n1	2.0	5.2	-7.1	0.1	/
O=C(CCCn1c(=S)[nH]c2cc3c(cc2c1=O)OCO3)N1CCc2ccccc2C1	2.4	-5.3	60.4*	-0.6	62.7*
O=C(c1ccc(COc2ccccc2Br)cc1)N1CCCCCC1	3.8	13.2	43.8*	0.5	55.4*
CC(=O)Nc1cc(C(=O)N2CCc3ccccc3C2)ccc1Sc1ccc(C)cc1	8.4	-1.9	46.1*	4.0	52.7*
O=CC1=C(c2ccccc2)Oc2ccccc2O1	0.0	15.7	5.5	-1.2	/
Cc1ccc(/C=N/Nc2cc(C)nc(NCc3ccccc3)n2)cc1	41.9	-4.6	64.0*	-3.8	77.4*
CC1=CC(C)(C)N2C(=O)C3(NCCc4c3[nH]c3ccccc43)c3cc(C)cc1c32 (stereo not drawn)	2.9	-4.8	58.0*	-14.2	69.4*
COc1ccc(NC(=O)CSc2nnc(NC(=O)c3ccccc3C(=O)O)s2)cc1	0.6	5.1	2.8	-4.3	/
O=C1c2ccccc2S(=O)(=O)N1Cc1nnc(-c2ccccc2Br)o1	-0.8	-22.8	2.0	0.3	/
CCC(C(=O)O)N1C(=O)/C(=C/C(C)=C/c2ccccc2)SC1=S (stereo not drawn)	4.9	0.1	79.9*	-2.9	82.8*
CCOC(=O)c1cc(-c2c(Cl)cccc2Cl)no1	-0.4	9.3	50.1*	1.5	46.5
SMILES	MPTP inh	SKN-1 inh	ATG4B inhibitor	MT1-MMP act inh	PLA2 counter	others
Cc1ccc(C(=O)OCC(=O)N(CC(C)C)c2c(N)n(Cc3ccccc3)c(=O)[nH]c2=O)s1	0.1	-4.9	4.6	-3.9	/
CC(=C\c1ccccc1)/C=C1/SC(=S)N(CCCC(=O)O)C1=O	0.6	10.7	51.9*	0.7	9.1	ATG4B confirm=78.0*
N#C/C(=C/c1ccco1)c1nc2ccccc2s1	3.5	85.8*	7.7	-12.3	/
CCOc1cc(/C=C2\CCC/C(=C\c3cc(Cl)c(O)c(OCC)c3)C2=O)cc(Cl)c1O	2.8	2.5	44.4*	-9.5	50.6*
Cc1ccc(S(=O)(=O)N2CCN(CN3C(=O)CC4(CCCC4)C3=O)CC2)cc1	-1.4	-7.9	7.6	-2.3	/
Cc1cc(NC(=O)CCC(=O)N(CC(=O)NC2CCCC2)c2ccc(Cl)c(Cl)c2)no1	-1.4	2.5	-1.7	-1.2	/
Cn1c(=O)oc2cc(S(=O)(=O)CCC(=O)Nc3ccccc3)ccc21	-1.9	14.6	-2.2	-4.1	/
COc1ccccc1CNC1CCCc2ccccc21 (stereo not drawn)	0.8	-5.9	-1.6	-0.7	/
O=C(NCC(=O)N1CCOCC1)c1ccc(Cl)c(Cl)c1	-0.4	37.2*	4.5	1.4	/
COc1ccc(CSCC(=O)Nc2ccc(S(=O)(=O)N3CCCCCC3)cc2)cc1	17.9	5.8	-11.9	-11.7	/
O=C(NCCOCc1ccccc1)C(c1ccccc1)c1ccccc1	0.8	5.9	-2.2	-2.4	/
O=C(Nc1ccccc1F)c1ccc2c(c1)CCN2S(=O)(=O)c1ccccc1	-1.5	-11.8	33.8	5.5	/
O=C(NCCCl)Nc1cccc(Br)c1	-0.3	11.5	-0.9	2.4	/
Cc1ccc(-n2nnnc2-c2cnc3ccc(Cl)cc3c2-c2ccccc2)cc1	1.2	5.8	-10.2	-16.0	/
O=C(Nc1ccc(N2CCCCCC2)cc1)c1ccccc1Cl	-1.1	28.5	51.0*	-5.9	49.8
COc1cc(NS(=O)(=O)c2ccc(Nc3nc(-c4cccc([N+](=O)[O-])c4)cs3)cc2)nc(OC)n1	-0.3	-0.7	45.4*	3.7	43.3	ATG4B confirm=78.0*
CCCOc1ccc(-c2nc(SCc3ccccc3)[nH]c(=O)c2C#N)cc1OC	2.1	1.4	52.4*	1.7	85.0*
CCOc1ccc(S(=O)(=O)Nc2nc3ccccc3nc2Cl)cc1	0.9	-8.2	3.3	6.7	/
CCOc1cc(CNC(C)(C)C)ccc1OCC(=O)Nc1cccc(C(F)(F)F)c1	2.4	-14.1	28.8	0.8	/
O=C(CCc1ccccc1)NCC1(c2ccccc2)CCCC1	0.0	-15.9	2.4	-6.6	/
O=c1cc(-c2ccccc2Cl)oc2c(NS(=O)(=O)c3cccs3)ccc(O)c12	1.2	-0.2	57.3*	-3.2	73.9*
CCc1nnc(NC(=O)c2ccc(Cl)c(S(=O)(=O)N3CCc4ccccc43)c2)s1	5.7	-10.7	4.3	0.6	/
CC1(C(=O)NS(C)(=O)=O)CCN1C(=O)Cc1ccc(-c2ccccc2)cc1 (stereo not drawn)	-0.2	-1.2	/	-2.5	/
